Results pooled from the literature.
Lines come from different studies, so protocols differ.
Target: Ephrin type-A receptor 3 (EPHA3, Homo sapiens, UniProt P29320)
One construct used (P29320 21-983): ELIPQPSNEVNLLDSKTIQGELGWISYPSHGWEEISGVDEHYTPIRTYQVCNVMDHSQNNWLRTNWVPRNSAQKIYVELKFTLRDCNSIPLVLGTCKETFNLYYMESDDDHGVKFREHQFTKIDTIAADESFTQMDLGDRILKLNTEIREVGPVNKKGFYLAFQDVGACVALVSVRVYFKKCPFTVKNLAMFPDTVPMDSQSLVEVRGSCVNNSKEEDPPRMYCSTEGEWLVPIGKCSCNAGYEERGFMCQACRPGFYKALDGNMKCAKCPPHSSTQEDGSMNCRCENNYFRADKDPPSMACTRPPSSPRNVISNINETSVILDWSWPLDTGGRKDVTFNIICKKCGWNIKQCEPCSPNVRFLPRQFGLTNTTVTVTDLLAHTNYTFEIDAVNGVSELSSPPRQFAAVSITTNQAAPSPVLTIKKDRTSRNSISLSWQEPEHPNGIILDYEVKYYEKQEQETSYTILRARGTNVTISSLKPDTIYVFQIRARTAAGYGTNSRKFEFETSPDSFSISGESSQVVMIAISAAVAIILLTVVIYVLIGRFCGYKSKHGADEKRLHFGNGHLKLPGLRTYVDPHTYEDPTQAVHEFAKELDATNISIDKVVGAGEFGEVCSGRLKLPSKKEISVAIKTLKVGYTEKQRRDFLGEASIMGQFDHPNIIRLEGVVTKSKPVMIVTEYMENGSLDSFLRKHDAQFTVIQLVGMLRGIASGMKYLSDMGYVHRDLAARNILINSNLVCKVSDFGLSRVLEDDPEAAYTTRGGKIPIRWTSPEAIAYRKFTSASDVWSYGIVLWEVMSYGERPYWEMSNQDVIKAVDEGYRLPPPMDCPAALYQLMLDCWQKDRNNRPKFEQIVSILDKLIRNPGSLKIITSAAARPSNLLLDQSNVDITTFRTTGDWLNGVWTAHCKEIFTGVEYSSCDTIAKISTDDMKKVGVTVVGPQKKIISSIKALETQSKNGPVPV

SMILES | read-out | method | concentration | remaining binding [%]
Cc1cnn2ncc(-c3ccnc(N(C)C)n3)c2c1 | binding |  | 1 µM | 84
CNC(=O)[C@@H]1CC[C@@H](n2c(-c3ccc4cnccc4c3)nc3ccc(C(=O)NCc4cccc(C(N)=O)c4)cc32)C1 | binding | competition with immobilised ligand | 1 µM | 96
c1cncc(-c2cccc(Nc3nccc(NC4CCCCC4)n3)c2)c1 | binding | competition with immobilised ligand | 10 µM | 68
O=C(NCC1CCOCC1)c1n[nH]cc1NC(=O)c1c(F)cccc1F | binding | competition with immobilised ligand | 1 µM | 82
O=C(NCCCN1CCOCC1)c1ccc(Nc2nccc(-c3cc4ccccc4s3)n2)cc1 | binding | competition with immobilised ligand | 1 µM | 85
N[C@@H]1CCN(c2nccc(-c3cnn4ncccc34)n2)C1 | binding |  | 1 µM | 100
C[C@H](c1ccnc(Nc2nc3ccc(-c4cc(N(C)C)ncn4)cc3[nH]2)c1)N1CCN(C(=O)CC(F)(F)F)CC1 | cell-free assay | competition with immobilised ligand | 0.1 µM | 100
c1cnn2ncc(-c3ccnc(N4CCC45COC5)n3)c2c1 | binding |  | 1 µM | 68
COc1ncc2cc3ccccc3nc2c1C#N | cell-free assay | competition with immobilised ligand | 5 µM | 96
CC(=O)N1CCC(c2ccc(C(=O)NC3=NCCN3)cc2C(F)(F)F)CC1 | cell-free assay | competition with immobilised ligand | 1 µM | 95
C[C@H]1CCN(c2nccc(-c3cnn4ncccc34)n2)C1 | binding |  | 1 µM | 100
COc1ccc2c(O[C@@H]3C[C@H]4C(=O)N[C@]5(C(=O)O)CC5/C=C\CCCCC[C@H](NC(=O)OC5CCCC5)C(=O)N4C3)cc(-c3csc(NC(=O)C(C)C)n3)nc2c1C (stereo partly drawn) | cell-free assay | competition with immobilised ligand | 1 µM | 97
CC1CCCN1c1nccc(-c2cnn3ncccc23)n1 (stereo not drawn) | binding |  | 1 µM | 97
C=CC(=O)N1CCC(C(=O)NCC(=O)N2CCN(c3nc(-c4cnc(N)nc4C(F)F)nc(N4CCOCC4)n3)CC2)CC1 | binding | competition with immobilised ligand | 1 µM | 90
Nc1ncc2c(n1)-c1c([nH]c3ccc(C#CC4CC4)cc13)CCCC2 | binding | competition with immobilised ligand | 1 µM | 100
C[C@H](c1cccc(C#N)c1)n1cc(Cl)cc(C(N)=O)c1=N | cell-free assay | competition with immobilised ligand | 1 µM | 100
COc1cnc(Nc2cccc(S(N)(=O)=O)c2)nc1N1CCN(c2ccccc2)C(=O)C1 | binding | competition with immobilised ligand | 1 µM | 98
CCS(=O)(=O)c1cc2cc(C[C@](O)(CC(C)(C)c3ccc(F)cc3C(N)=O)C(F)(F)F)[nH]c2cn1 | cell-free assay | competition with immobilised ligand | 1 µM | 95
O=C(NCCCN1CCOCC1)c1ccc(Nc2ncc(Cl)c(-c3ccc(Cl)s3)n2)cc1 | binding | competition with immobilised ligand | 1 µM | 63
CN(C)c1nccc(-c2cnn3ncccc23)n1 | binding |  | 1 µM | 90
Cc1cc(NC(=O)c2cccc(S(F)(F)(F)(F)F)c2)cc(-n2ccn3nc(-c4cccnc4)cc23)c1 | cell-free assay | competition with immobilised ligand | 1 µM | 100
